SKN-1 inh = suppressors of acrylamide-induced Pgst-4::GFP reporter in worms, primary screen, SKN-1 inhibitor project, whole organism, uHTS, GFP/RFP fluorescence ratio, strain VP596; C. elegans VP596 Pgst-4::GFP/RFP ratio, 24 h; inhibition, % at 21.8 µM; 360,000 compounds, 0.49% hits; AID 624304, 2012;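 active means interference check ratio from 0.5 to 1.5 plus GFP to RFP signal ratio inhibition reaching or exceeding a fixed threshold, cut at about 30% in these data, passing the limit was not always enough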
eLon inh = inhibitors of E. coli Lon protease, primary screen, biochemical, fluorescence polarization | P0A9M0 | purified E. coli Lon protease | 360,000 compounds, 0.42% hits | AID 602123, 2011 | inhibition, % at 7.94 µM; in the data active means inhibition above about 13%, passing the limit was not always enough;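 further: 0% = enzyme with probe and DMSO and 100% = no enzyme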
Target sequence (P0A9M0 whole entry, looked up): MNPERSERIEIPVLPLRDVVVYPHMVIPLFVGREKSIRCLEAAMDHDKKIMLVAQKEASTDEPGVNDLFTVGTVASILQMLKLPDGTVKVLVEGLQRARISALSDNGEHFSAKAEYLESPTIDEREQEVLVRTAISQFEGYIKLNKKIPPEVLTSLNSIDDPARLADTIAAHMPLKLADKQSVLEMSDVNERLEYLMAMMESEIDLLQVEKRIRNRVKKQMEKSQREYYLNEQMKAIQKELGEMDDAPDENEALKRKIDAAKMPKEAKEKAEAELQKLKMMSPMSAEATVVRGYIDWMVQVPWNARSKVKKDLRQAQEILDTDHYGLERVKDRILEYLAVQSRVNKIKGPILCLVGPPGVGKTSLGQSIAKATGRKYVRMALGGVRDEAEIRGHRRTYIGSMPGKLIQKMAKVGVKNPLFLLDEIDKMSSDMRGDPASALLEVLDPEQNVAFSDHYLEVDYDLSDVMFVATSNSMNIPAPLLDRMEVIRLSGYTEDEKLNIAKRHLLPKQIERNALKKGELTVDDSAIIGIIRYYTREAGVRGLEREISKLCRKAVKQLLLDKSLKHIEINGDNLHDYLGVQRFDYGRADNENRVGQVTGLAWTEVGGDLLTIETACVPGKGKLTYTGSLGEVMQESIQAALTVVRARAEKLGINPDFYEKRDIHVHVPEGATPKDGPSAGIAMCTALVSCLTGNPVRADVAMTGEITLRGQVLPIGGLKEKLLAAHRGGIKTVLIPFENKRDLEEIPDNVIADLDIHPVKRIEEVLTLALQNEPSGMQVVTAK
PREPL inhibitor = PREPL enzyme inhibitors, primary screen, biochemical, fluorescence polarization | Prolyl endopeptidase-like (Homo sapiens), Q4J6C6 | recombinant PREPL, fluorescence polarization activity-based probe | inhibition, % at 5.96 µM | 320,000 compounds, 0.68% hits | AID 2751, 2010; in the data active means inhibition above about 43%;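 further: 0% = enzyme with DMSO and 100% = wells lacking enzyme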
iPSC survival up = enhancers of single-cell hiPSC survival, primary screen, ATPlite luminescence; 100% = ROCK inhibitor wells, 0% = DMSO; AID 602274, 2012; 360,000 compounds, 0.044% hits; survival enhancement, % at 20 µM; in the data active means survival enhancement above about 18%;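 further: cells exposed to compounds for 16 hours before the ATP read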
Tb MetRS inh = T. brucei MetRS inhibitors, primary screen, biochemical, luminescence; purified T. brucei MetRS, ATP depletion, Kinase-Glo luminescence; inhibition, % at 11.9 µM; 360,000 compounds, 0.4% hits;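 active means inhibition above a per-plate cutoff of the control wells' mean inhibition plus 3 SD, cut at about 5.5% in these data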;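 further: 0% = DMSO wells median and 100% = median of wells with control inhibitor compound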
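Material: parasite MetRS enzyme / Replication: singlicate, one well per compound / Signal: luminescence of leftover ATP / Schedule: 2 h aminoacylation at 25 °C after 15 min preincubation / Medium: HEPES-MgCl2-KCl buffer plus DTT, spermine, BSA, pyrophosphatase / Doses: 11.9 µM single point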
MT1-MMP act inh = blockers of MT1-MMP proenzyme processing, primary screen, HT1080 RFP-PRO-GFP cells, GFP/RFP fluorescence | Matrix metalloproteinase-14 (Homo sapiens), P50281 | GFP/RFP ratio change, % at 20 µM | GFP/RFP ratio fluorescence, overnight; percent of plate control window, DMSO zero | AID 651647, 2012 | 360,000 compounds, 0.061% hits;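 active means GFP/RFP ratio change of at least 30% with cell ATP level not reduced by more than half and red fluorescence within 50% of control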
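Test system: HT1080 RFP-PRO-GFP cells; Benchmarks: DMSO and RFP-L50D-GFP cell wells; Timing: cells overnight before dosing, compound overnight, 37 °C, 5% CO2; Compound: one 20 µM compound dose with 1% DMSO; Read-out: GFP/RFP fluorescence ratio.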
eLon confirm = E. coli Lon protease inhibitor retest, confirmation, biochemical, fluorescence polarization. shares compounds with eLon inh. purified E. coli Lon. inhibition, % at 7.94 µM. 1,400 compounds, 31% hits; in the data active means inhibition above about 16%;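 further: 0% = enzyme with probe and DMSO and 100% = no enzyme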
Starred values were filed as active, the others as inactive; nt = no result shown; + = active, no number. Hits are enriched below; roughly 1.8% of the tested compounds scored in any of these assays.

SMILES	SKN-1 inh	eLon inh	PREPL inhibitor	iPSC survival up	Tb MetRS inh	MT1-MMP act inh	eLon confirm
C#CCOCCOCCOCCNc1nc(N2CCN(C(=O)CCCCCCCCCCNC(=O)[C@@H](CCSC)n3cc(CCO)nn3)CC2)nc(N2CCN(C(=O)CCCCCCCCCCNC(=O)[C@H](CCC(=O)O)n3cc(CCCCCN)nn3)CC2)n1	2	-9	3	-2	0	12	nt
O=C1NC(=S)CN1c1ccccc1	-6	33*	3	-1	0	0	16
COc1ccc(/C=C\C(=O)NCc2ccc3c(c2)cc(C)n3C)cc1OC	28	25*	-1	0	0	7	-11
CCCC(=O)NC(c1ccc(OC)c(OC)c1)c1cc(Cl)c2cccnc2c1O (centres undefined)	-6	17*	12	-1	0	0	48*
Cc1n[nH]c(C)c1Sc1ccccc1N=Cc1cc([N+](=O)[O-])ccc1O	nt	nt	1	nt	nt	nt	nt
CC1=Nc2ccccc2/C1=C/c1sc(=O)n(CC(=O)N2CCCC2)c1O	28	1	5	1	-1	-6	nt
CCNC(=S)Nc1cccc(S(=O)(=O)Nc2ccccc2OC)c1	-13	-2	17	-1	-1	14	nt
COc1ccc(Cl)cc1Nc1nc(N)c2ccccc2n1	-9	-5	8	0	0	-4	nt
CC(=O)NC(c1ccc(F)c(F)c1)c1nc(-c2ccncc2)cs1 (centres undefined)	-4	-12	nt	0	1	2	nt
O=C(O)C1CCN(C(=O)CCc2ccccc2)CC1	0	3	-9	-1	-1	1	nt
O=C(c1[nH]ncc1-c1ccccc1)C1CO1 (centres undefined)	6	50*	-6	-1	0	4	21*
COC(=O)C1(C(=O)OC)c2ccccc2N(S(=O)(=O)c2ccc(C)cc2)C1CC(C)=O (centres undefined)	-3	nt	nt	nt	0	2	nt
Cc1cccn2c(=O)c(C=C(C#N)C#N)c(N3CCN(C)CC3)nc12	6	17*	-1	-1	-2	-6	13
COc1cccc(C(=O)NCc2ccc3c(c2)cc(C)n3C)c1	50	31*	18	1	0	31	16
Cc1ccc(S(=O)(=O)Nc2cncnc2NS(=O)(=O)c2ccc(C)cc2)cc1	14	3	nt	-3	0	-3	nt
Brc1ccc(C2=CC(c3cccs3)n3ncnc3N2)cc1 (centres undefined)	-75	141*	-53	2	1	-269	161*
NC(=O)COc1ccc(/C=N\NC(=O)c2ccc(-c3ccccc3)cc2)cc1	4	-8	-1	2	-1	-1	nt
CCCCCCCCCCCCCCCC[n+]1ccc(C(N)=O)cc1	19	6	37	-2	-1	1	nt
CCOC(=O)c1[nH]c(C)c(C)c1C	5	51*	1	5	-1	-5	1
CCCCOCCCNC(=O)C[C@@H]1C[C@@]2(C(=O)OC)CCCCC=C2N(Cc2ccc3c(c2)OCO3)C1=O	5	nt	nt	nt	0	3	nt
CC(C)OCCCNC(=O)c1ccccc1NC(=O)C1=CSCCO1	12	0	-1	1	0	-4	nt
COc1ccc(N(C)C(=O)c2cc3c(s2)-c2ccc(Cl)cc2S(=O)(=O)C3)c(OC)c1	-5	20*	8	0	-1	3	-6
Nc1c(C(=O)N/N=C/c2cccnc2)oc2nc(-c3ccco3)cc(-c3ccco3)c12	7	56*	29	0	-1	-11	-152
CCc1nnc(N/N=C/c2ccc(O)c(OC)c2)n1N	3	-13	2	-1	0	4	nt
Cc1cccc(NC(=O)c2ccc(C3SCC(=O)N3CCc3ccccc3)cc2)c1C (centres undefined)	-3	-1	8	1	-1	4	nt
SMILES	SKN-1 inh	eLon inh	PREPL inhibitor	iPSC survival up	Tb MetRS inh	MT1-MMP act inh	eLon confirm
Cc1ccc(C(=O)Nc2nc(C(N)C(C)C)cs2)cc1 (centres undefined)	8	-5	nt	-3	0	-8	nt
Cc1[nH]c2ccccc2c1/C=N/NC(=O)c1cccc(F)c1	0	31*	12	0	-1	-3	7
O=C1C=C(NNC(=O)c2cccnc2)CC(c2ccco2)C1 (centres undefined)	1	46*	1	-1	0	-7	-28
COc1ccc(C2CC(=O)C(C=NCC(C)C)=C(O)C2)cc1 (centres undefined)	5	-15	nt	0	0	-2	nt
Cc1cc(O)c2/c(=N\N)c(-c3csc(C)n3)coc2c1	7	-4	15	0	0	0	nt
CC(C)(C)c1ccc(C(=O)Nc2cccc3ncccc23)cc1	-3	44*	4	0	-1	-19	44*
O=C(Nc1cccc(C(=O)O)c1)/C(=C/c1ccc([N+](=O)[O-])cc1)NC(=O)c1ccccc1	-16	-4	-5	-1	0	0	nt
CCc1ccc(NC(=O)c2cccc(NC3=NC4CS(=O)(=O)CC4S3)c2)cc1 (centres undefined)	1	24*	6	0	0	1	0
Cc1ccc(N2C=Nc3ccc(C)c4nc(C)cc2c34)cc1	16	18*	34	-3	-1	-4	-1
O=C(COc1ccc(F)cc1)Nc1nc(-c2ccccn2)cs1	6	19*	-3	2	0	-2	-10
Cc1cc2cc(CNC(=O)c3cccs3)ccc2n1C	34	27*	18	2	0	30	14
C1=C[C@@H]2CCN(Cc3ccccc3)Cc3cccc(c32)C1	3	34*	3	-3	0	-23	8
Cc1cccc(N2C(=O)c3cccc4cccc(c34)C2=O)c1	10	-3	8	0	0	-8	nt
O=C1N=C(N2C=CC(=C3C=CNC=C3)C=C2)/C(=C/N=NC(=O)c2ccccc2O)S1	8	40*	24	0	1	-9	41*
CCCC(c1nnnn1CCOC)N1CCN(C(=O)c2ccco2)CC1 (centres undefined)	11	29*	-6	3	-1	3	-7
CCOC(=O)CN1CC23C=CC(O2)C(C(=O)NCc2ccc(C)cc2)C3C1=O (centres undefined)	-3	-2	8	0	0	1	nt
COC(=O)c1coc(-c2ccc(C)cc2)c1C(=O)OC	-2	-8	1	2	-1	2	nt
